Drawing on ChEMBL document CHEMBL1158417, “Phosphonate analogues of cyclopropavir phosphates and their E-isomers. Synthesis and antiviral activity” (Bioorg Med Chem, 2009), this text covers CC50 and EC50 for seven compounds.

A value given as a limit tells only on which side of the number the result lay.

Data set [1] is described as follows: (§1) Cytotoxicity against MEF. The format is cell-based. The conditions noted are these: mouse, MEF cells.
Data set [2] in a line: (§2) Cytotoxicity against HFF by neutral red uptake assay. The format is cell-based. The conditions noted are these: human, HFF cells. In short, it runs like this: (§3)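 HFF cultures; cytotoxicity determined by neutral red uptake.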
Data set [3] can be described thus: Cytotoxicity against human CEM cells. The conditions noted are these: CCRF-CEM cells. The format is cell-based.
A short description of data set [4]: (§4) Cytotoxicity against HFF by visual cytotoxicity assay. Format: cell-based. As to conditions: human, HFF cells. Summed up:
(§5)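 Uninfected HFF cultures scored by visual inspection for cytotoxicity in cells unaffected by virus.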

A further data set deals with Human alphaherpesvirus 2. Nature of the data set: Antiviral activity against Herpes simplex virus type 2 in HFF assessed as inhibition of virus-induced cytopathic effect. Format: functional, organism-based. In short, it runs like this:
(§6)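 HSV-1 and HSV-2 tested in HFF cultures by inhibition of virus-induced cytopathic effect (CPE); cytotoxicity measured by neutral red uptake.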
For orientation: Cytopathic effects are the visible damage that an infection or toxin causes in cultured cells.

Data set [5] concerns Human gammaherpesvirus 4. Nature of the data set: Antiviral activity against Epstein-Barr virus in human H1 cells by DNA hybridization assay. The conditions noted are these: human gammaherpesvirus 4, H1. The format is functional, organism-based.
Data set [6] relates to Human alphaherpesvirus 3. Briefly: Antiviral activity against Varicella zoster virus in HFF assessed as inhibition of virus-induced cytopathic effect. Format: functional, organism-based. Summed up:
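VZV in HFF culture; antiviral activity read by cytopathic effect (CPE) inhibition assay.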

A short description of data set [7]: Cytotoxicity against human Daudi cells. The format is cell-based.
For a further data set, the system named is Murid betaherpesvirus 1. Briefly: Antiviral activity against Murine cytomegalovirus in MEF by plaque reduction assay. Format: functional, organism-based. Summed up:
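Murine CMV titrated by plaque reduction in mouse embryonic fibroblasts (MEF); EC50 from plaque counts.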

Data set [8] deals with Human alphaherpesvirus 1. Briefly: Antiviral activity against Herpes simplex virus type 1 in HFF assessed as inhibition of virus-induced cytopathic effect. Format: functional, organism-based. Summed up: as §6
Data set [9] is described as follows: (§7) Cytotoxicity against human replicating KB cells. The format is cell-based. As to conditions: KB cells. Summed up: (§8)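 Cytotoxicity measured in replicating KB cells, run alongside HSV-1 assays in BSC-1 cells.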
A further data set deals with MEF. The data set is described as §1. The format is cell-based. The conditions noted are these: mouse, mef.
The test system of data set [10] is HFF. The data set is described as §2. The conditions noted are these: human, hff. Format: cell-based. In short, it runs like this: as §3
Data set [11] concerns Human betaherpesvirus 5. Nature of the data set: Antiviral activity against Human cytomegalovirus Towne in HFF by plaque reduction assay. Format: functional, organism-based. The conditions noted are these: Human betaherpesvirus 5, Towne. Summed up: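 HCMV Towne or AD169 grown in human foreskin fibroblast (HFF) cultures; plaque reduction read-out for EC50; cytotoxicity judged visually in HFF cells not infected by virus.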
Background: Plaques are areas of infected cells; plaque reduction assays count them against a control.

Data set [12] relates to HFF. The description is as §4. The format is cell-based. The conditions noted are these: human, hff. In short, it runs like this: as §5
In data set [13] the test system is Human betaherpesvirus 5. Nature of the data set: Antiviral activity against drug-resistant Human cytomegalovirus E8 isolate expressing UL97 phosphotransferase with two point mutation in UL97 gene by plaque reduction assay. The format is functional, organism-based. As to conditions: Human betaherpesvirus 5, E8. Summed up: (§9)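 Plaque reduction with HCMV Towne background strains: wild-type, 2696r (most of UL97 deleted) and E8 (two UL97 point mutations); four drug concentrations, each in duplicate; EC50 read from plaque counts.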

Data set [14] has as its system Human alphaherpesvirus 1. Briefly: Antiviral activity against Herpes simplex virus type 1 in african green monkey BSC1 cells by plaque reduction assay. The format is functional, organism-based. As to conditions: Human alphaherpesvirus 1, BSC-1. Summed up: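 HSV-1 plaque reduction in BSC-1 cells; cytotoxicity determined in replicating KB cells.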
In data set [15] the test system is Human betaherpesvirus 5. Briefly: Antiviral activity against cyclopropavir-resistant Human cytomegalovirus 2696r expressing most of UL97 phosphotransferase sequence deleted mutant by plaque reduction assay. The format is functional, organism-based. As to conditions: Human betaherpesvirus 5, 2696r. Summed up:
as §9

Data set [16] is described as follows: Cytotoxicity against human Akata cells. Format: cell-based.
For data set [17], the system named is Human betaherpesvirus 5. Briefly: Antiviral activity against Human cytomegalovirus AD169 in HFF by cytopathic effect (CPE) inhibition assay. The conditions noted are these: Human betaherpesvirus 5, AD169.
Data set [18] concerns Human gammaherpesvirus 4. Briefly: Antiviral activity against Epstein-Barr virus in human Akata cells by DNA hybridization assay. The format is functional, organism-based. As to conditions: human gammaherpesvirus 4, Akata. Summed up: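 EBV replication measured by DNA hybridization assay in Akata cells.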
For data set [19], the system named is Human betaherpesvirus 5. Briefly: Antiviral activity against Human cytomegalovirus Towne expressing wild type UL97 phosphotransferase by plaque reduction assay. Format: functional, organism-based. As to conditions: Human betaherpesvirus 5, Towne. In short, it runs like this: as §9
Another data set relates to KB. The data set is described as §7. The conditions noted are these: kb. Format: cell-based. Summed up:
as §8

For data set [20], the system named is Human alphaherpesvirus 1. Briefly: Antiviral activity against Herpes simplex virus type 1 in african green monkey BSC1 cells by ELISA. As to conditions: Human alphaherpesvirus 1, BSC-1. Format: functional, organism-based. In short, it runs like this: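 HSV-1 in BSC-1 cells, viral antigen measured by ELISA; cytotoxicity determined in replicating KB cells.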
On the technique in general: In an ELISA, binding on a coated surface is turned into a signal by an enzyme label.

Data set [21] deals with Human betaherpesvirus 5. Nature of the data set: Antiviral activity against Human cytomegalovirus AD169 in HFF by cytopathic effect assay. The format is functional, organism-based. The conditions noted are these: Human betaherpesvirus 5, AD169. Summed up: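 HCMV strain AD169 grown in human foreskin fibroblast (HFF) cultures; antiviral effect read as inhibition of virus-induced cytopathic effect (CPE).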

Data set [22] concerns Human alphaherpesvirus 3. Briefly: Antiviral activity against Varicella zoster virus in HFF by plaque reduction assay. Format: functional, organism-based. In short, it runs like this:
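VZV in HFF culture; antiviral activity measured by plaque reduction assay.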

By CC50 is commonly meant the concentration giving 50% cytotoxicity. The term EC50 denotes the concentration needed to bring the measured effect to its halfway point.

As to `Nc1nc(O)c2ncn(/C=C3/CC34COP(=O)(O)OC4)c2n1` (centres undefined), the CC50 in data set [1] was over 301 µM; in data set [2], over 301 µM; in [3], over 100 µM; in [4], over 100 µM; in data set [7], 150 µM; in data set [9], over 100 µM. The EC50 with Human alphaherpesvirus 2 was 242 µM; with Human gammaherpesvirus 4 [5], over 20 µM; in the data set with Human alphaherpesvirus 3 [6] it was over 301 µM; with Murid betaherpesvirus 1 it was 7.2 µM; in the data set with Human alphaherpesvirus 1 [8], over 301 µM.
In the case of `Nc1nc2c(ncn2/C=C2/CC23CCP(=O)(O)OC3)c(=O)[nH]1` (centres undefined), the CC50 with MEF was over 100 µM; in the data set with HFF [10] it was over 300 µM; in the data set with HFF [12] it was over 100 µM; in [16] (akata), over 100 µM; in the data set with KB, over 100 µM. The EC50 is 2.4 µM in the data set on Human betaherpesvirus 5 [11]; 4 µM in the data set with Human betaherpesvirus 5 [13]; over 300 µM in the data set with Human alphaherpesvirus 2; 40 µM in the data set on Human alphaherpesvirus 1 [14]; 3 µM in the data set with Human betaherpesvirus 5 [15]; over 300 µM in the data set on Human alphaherpesvirus 3 [6]. In addition, the 50% effective concentration (EC50) is 0.4 µM with Murid betaherpesvirus 1; over 300 µM in the data set on Human alphaherpesvirus 1 [8]; 11.6 µM in the data set on Human betaherpesvirus 5 [17]; over 100 µM with Human gammaherpesvirus 4 [18]; 4 µM in the data set with Human betaherpesvirus 5 [19].
As for `Nc1nc2c(ncn2/C=C2/CC2(CO)CCP(=O)(O)O)c(=O)[nH]1` (centres undefined), the EC50 was found to be 2.2 µM in the data set with Human betaherpesvirus 5 [11]; 3.2 µM with Human betaherpesvirus 5 [13]; 76.5 µM in the data set on Human alphaherpesvirus 2; 15 µM in the data set on Human alphaherpesvirus 1 [20]; 3 µM with Human betaherpesvirus 5 [15]; 0.13 µM in the data set on Murid betaherpesvirus 1. Moreover, the concentration for a half-maximal effect (EC50) is 59.4 µM with Human alphaherpesvirus 1 [8], 2.7 µM with Human betaherpesvirus 5 [17] and 3.5 µM with Human betaherpesvirus 5 [19]. For the same compound, the CC50 in data set [4] and in data set [16] (Akata cells) was over 100 µM each time.
On to `Nc1nc2c(ncn2/C=C2\CC23CCP(=O)(O)OC3)c(=O)[nH]1` (centres undefined), for which the EC50 was over 100 µM in the data set on Human betaherpesvirus 5 [11], 100 µM in the data set on Human alphaherpesvirus 1 [14], over 300 µM with Human betaherpesvirus 5 [17] and over 100 µM in the data set on Human gammaherpesvirus 4 [18].
`Nc1nc2c(ncn2/C=C2\CC2(CO)CCP(=O)(O)O)c(=O)[nH]1` (centres undefined) returned a CC50 in the data set with HFF [10] of over 300 µM. Also, the EC50 in the data set with Human betaherpesvirus 5 [11] is over 100 µM; in the data set on Human betaherpesvirus 5 [21], over 300 µM; in the data set with Human alphaherpesvirus 2, over 300 µM; in the data set with Human alphaherpesvirus 1 [14], 100 µM; with Human alphaherpesvirus 3 [6], 191 µM; in the data set with Human alphaherpesvirus 1 [8] it was over 300 µM. The compound further came in with an EC50 with Human gammaherpesvirus 4 [18] of over 100 µM.
`Nc1nc2c(ncn2COCCO)c(=O)[nH]1` [ACYCLOVIR]: the CC50 in the data set on HFF [10] is over 300 µM. Further, the EC50 in the data set on Human alphaherpesvirus 2 is 1.2 µM; in the data set with Human alphaherpesvirus 1 [14], 0.3 µM; with Human alphaherpesvirus 3 [22], 4.4 µM; with Human alphaherpesvirus 1 [8], 1.3 µM.
On to `Nc1nc2c(ncn2/C=C2/CC2(CO)CO)c(=O)[nH]1` [FILOCICLOVIR], for which the CC50 was over 380 µM in data set [1]; over 380 µM in data set [2]; over 100 µM in data set [4]; 46 µM in [16] (Akata cells); over 100 µM in data set [9]. In addition, the EC50 with Human betaherpesvirus 5 [11] is 0.46 µM; in the data set on Human betaherpesvirus 5 [13], 8 µM; in the data set with Human alphaherpesvirus 2 it was over 380 µM; in the data set on Human alphaherpesvirus 1 [20], over 100 µM; with Human betaherpesvirus 5 [15], 28 µM; in the data set with Human alphaherpesvirus 3 [6], over 380 µM. The EC50 in the data set with Murid betaherpesvirus 1 is 0.27 µM; in the data set on Human alphaherpesvirus 1 [8] it was over 380 µM; with Human betaherpesvirus 5 [19], 0.6 µM.
